Results on two compounds are retold here after ChEMBL document CHEMBL3992565, “Discovery of [1,2,3]Triazolo[4,5-d]pyrimidine Derivatives as Novel LSD1 Inhibitors” (ACS Med Chem Lett, 2017).

The source made the active and inactive calls. No cut-off for these calls is given here. Some results are limits rather than exact numbers.

In data set [1] the test system is MGC-803. Briefly: Antiproliferative activity against human MGC803 cells after 5 days by MTT assay. Particulars: MGC-803, 120 h.
For data set [2], the target named is T1, Lysine-specific histone demethylase 1A (Homo sapiens, UniProt O60341). As to the kind of experiment: Inhibition of full length recombinant LSD1 (unknown origin) expressed in Escherichia coli […] using H3K4me2 as substrate by fluorescence assay.
Data set [3] addresses T1, Lysine-specific histone demethylase 1A. Particulars: 600 uM.
The species entered for data set [4] is Homo sapiens. Briefly: Activity at histone lysine methyltransferase in human MGC803 cells assessed as effect on H3K9me2 level up to 4 uM after 5 days by Western blot method. Format: cell-based. A digest of the protocol:
(§1)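 MGC-803 gastric cancer cells, which overexpress LSD1, were treated at the indicated concentrations. Several histone methylation marks were then probed by Western blot. Each experiment was run independently at least three times.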

Data set [5] deals with T2, MAO-B (Homo sapiens, UniProt P27338).
T2 sequence (P27338 whole entry): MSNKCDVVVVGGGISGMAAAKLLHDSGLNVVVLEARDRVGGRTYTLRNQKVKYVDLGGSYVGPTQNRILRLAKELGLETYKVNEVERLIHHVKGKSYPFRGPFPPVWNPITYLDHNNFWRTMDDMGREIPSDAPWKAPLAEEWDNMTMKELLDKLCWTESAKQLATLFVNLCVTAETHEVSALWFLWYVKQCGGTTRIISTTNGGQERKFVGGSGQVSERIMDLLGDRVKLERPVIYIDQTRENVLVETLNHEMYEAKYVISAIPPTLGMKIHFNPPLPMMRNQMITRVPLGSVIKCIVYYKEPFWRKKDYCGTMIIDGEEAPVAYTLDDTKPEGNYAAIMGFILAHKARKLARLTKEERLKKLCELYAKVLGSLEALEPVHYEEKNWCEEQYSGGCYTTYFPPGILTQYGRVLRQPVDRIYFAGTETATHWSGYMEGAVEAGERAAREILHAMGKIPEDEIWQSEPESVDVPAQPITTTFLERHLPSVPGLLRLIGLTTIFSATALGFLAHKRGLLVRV
Briefly: Inhibition of MAO-B (unknown origin) at 1 uM using luciferin-derived luminogenic substrate by MAO-Glo assay relative to control. Particulars: MAO-B enzyme (unknown origin), probe luciferin-derived luminogenic substrate.

The species entered for data set [6] is Homo sapiens. Briefly: Activity at histone demethylase in human MGC803 cells assessed as effect on H3K9me1 level up to 4 uM after 5 days by Western blot method. It counts as cell-based. In a few lines: as §1
Data set [7] concerns MGC-803. As to the kind of experiment: Antimigratory activity against human MGC803 cells at lower concentration after 24 hrs by Hoechst 33258 staining based transwell assay. It counts as functional, cell-based. In a few lines:
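Migration was measured by transwell assay read by high content analysis. MGC-803 cells were treated for 24 h at three low concentrations. Data are mean ± SD from at least three independent experiments, with significance at p < 0.01.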

For data set [8], the system named is MGC-803. As to the kind of experiment: Effect on LSD1 expression in human MGC803 cells up to 4 uM after 5 days by DAPI staining based immunofluorescence assay. It counts as cell-based. Particulars: mgc-803, 120 h. In a few lines: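 MGC-803 cells were seeded in 96-well plates and treated for 5 days at the indicated concentrations. LSD1 was stained by immunofluorescence, with DAPI used for cell counting. Each well was scored over 12 fields by high content analysis. Data are mean ± SD from at least three experiments.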

Data set [9] concerns the target T2, MAO-B. As to the kind of experiment: Inhibition of MAO-B (unknown origin) at 10 uM using luciferin-derived luminogenic substrate by MAO-Glo assay relative to control. Particulars: MAO-B enzyme (unknown origin), probe luciferin-derived luminogenic substrate.
The species entered for data set [10] is Homo sapiens. Briefly: Activity at histone lysine methyltransferase in human MGC803 cells assessed as effect on H3K9me1 level up to 4 uM after 5 days by Western blot method. Format: cell-based. A digest of the protocol:
as §1

For data set [11], the target named is T3, MAO-A (Homo sapiens, UniProt P21397).
T3 sequence (P21397 whole entry): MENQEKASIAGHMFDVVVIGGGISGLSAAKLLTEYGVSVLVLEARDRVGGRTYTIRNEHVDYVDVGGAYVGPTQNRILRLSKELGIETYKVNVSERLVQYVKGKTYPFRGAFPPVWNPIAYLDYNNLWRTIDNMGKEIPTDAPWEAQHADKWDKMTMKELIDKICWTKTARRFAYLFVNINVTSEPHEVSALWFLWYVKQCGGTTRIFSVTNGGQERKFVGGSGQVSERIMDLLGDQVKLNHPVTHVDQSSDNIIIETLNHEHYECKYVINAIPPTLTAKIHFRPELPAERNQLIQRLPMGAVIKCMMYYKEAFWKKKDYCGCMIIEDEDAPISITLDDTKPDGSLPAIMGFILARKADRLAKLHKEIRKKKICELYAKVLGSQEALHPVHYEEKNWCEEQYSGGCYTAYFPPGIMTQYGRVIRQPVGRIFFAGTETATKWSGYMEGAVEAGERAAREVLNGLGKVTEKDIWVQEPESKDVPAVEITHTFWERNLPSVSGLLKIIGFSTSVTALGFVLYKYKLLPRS
Briefly: Inhibition of MAO-A (unknown origin) at 10 uM using luciferin-derived luminogenic substrate by MAO-Glo assay relative to control. Particulars: MAO-A enzyme (unknown origin), probe luciferin-derived luminogenic substrate.

Data set [12] deals with MGC-803. As to the kind of experiment: Antimigratory activity against human MGC803 cells assessed as accumulation of E-cadherin at 0.5 to 2 uM after 24 hrs by Western blot method. Format: functional, cell-based. A digest of the protocol: (§2)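 MGC-803 cells were exposed for 24 h to three low concentrations. E-cadherin (epithelial marker) and N-cadherin (mesenchymal marker) were then probed by Western blot. Data are mean ± SD from at least three experiments.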

Data set [13] is filed under the species Homo sapiens. Briefly: Activity at histone demethylase in human MGC803 cells assessed as effect on H3K9me2 level up to 4 uM after 5 days by Western blot method. Format: cell-based. In a few lines: as §1
For data set [14], the target named is T3, MAO-A. As to the kind of experiment: Inhibition of MAO-A (unknown origin) at 1 uM using luciferin-derived luminogenic substrate by MAO-Glo assay relative to control. Particulars: MAO-A enzyme (unknown origin), probe luciferin-derived luminogenic substrate.
The species named for data set [15] is Homo sapiens. As to the kind of experiment: Activity at histone demethylase in human MGC803 cells assessed as effect on H3K4me3 level up to 4 uM after 5 days by Western blot method. Format: cell-based. A digest of the protocol:
as §1

The species entered for data set [16] is Homo sapiens. Briefly: Activity at histone lysine methyltransferase in human MGC803 cells assessed as effect on H3K4me3 level up to 4 uM after 5 days by Western blot method. Format: cell-based. In a few lines: as §1
Data set [17] has as its system MGC-803. As to the kind of experiment: Antimigratory activity against human MGC803 cells assessed as decrease in N-cadherin level at 0.5 to 2 uM after 24 hrs by Western blot method. Format: functional, cell-based. A digest of the protocol: as §2

For the compound `O=C(O)c1ccc(CN2CCC(CN[C@@H]3C[C@H]3c3ccccc3)CC2)cc1` [GSK2879552], the values for the IC50 (with MGC-803 [1]; in [2]) were over 125 µM and 0.041 µM, respectively. For the same compound, the inhibition entry in [3] was “inactive”.
In the case of `c1ccc(CSc2nc(Sc3ccccn3)c3nnn(Cc4ccccc4)c3n2)cc1`, the outcome in the data set listed under Homo sapiens [4], in the data set filed under Homo sapiens [6], in the data set listed under Homo sapiens [10], in the data set filed under Homo sapiens [13], in the data set listed under Homo sapiens [15] and in the data set listed under Homo sapiens [16] was inactive. Further, the inhibition at 1 µM against MAO-B [5] was 11%; against MAO-A [14], 34%. Moreover, the IC50 with MGC-803 [1] was found to be 7.64 µM. In addition, the outcome in the data set with MGC-803 [7], in the data set on MGC-803 [12] and in the data set with MGC-803 [17] was Active. The Activity result with MGC-803 [8] is “Non-Toxic”. Moreover, the inhibition at 10 µM at MAO-B [9] was 39%; on MAO-A [11] it was 59%.
